Assay results reported in ChEMBL document CHEMBL1148725, “2,2,2-Trichloro-N-({2-[2-(dimethylamino)ethyl]-1,3-dioxo-2,3-dihydro-1H-benzo[de]isoquinolin- 5-yl}carbamoyl)acetamide (UNBS3157), a novel nonhematotoxic naphthalimide derivative with potent antitumor activity” (J Med Chem, 2007).
The source made the active and inactive calls. The calls are words filed in the database; no cut-off is given here.

Assays:
[1] = tested on: Mus musculus; test: Hematotoxicity in B6D2F1 mouse assessed as platelet count at 80 mg/kg, po; type: organism-based; parameters: dose 80 mg/kg, route oral; details: in vivo
[2] = tested on: Mus musculus; test: Hematotoxicity in B6D2F1 mouse assessed as platelet count at 160 mg/kg, po; type: organism-based; parameters: dose 160 mg/kg, route oral; details: in vivo
[3] = tested on: HCT-15; test: Antiproliferative activity against HCT15 cells after 72 hrs by MTT assay; type: functional, cell-based, Homo sapiens; details: Homo sapiens, HCT-15, 72 h
Outline: (§1)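 Cells cultured with each compound for three days; growth then read by the MTT colorimetric assay and reported as IC50 (µM).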

[4] = tested on: LoVo; test: Antiproliferative activity against LoVo cells after 72 hrs by MTT assay; type: functional, cell-based, Homo sapiens; details: Homo sapiens, LoVo, 72 h; outline: as §1
[5] = tested on: A549; test: Antiproliferative activity against A549 cells after 72 hrs by MTT assay; type: functional, cell-based, Homo sapiens; details: Homo sapiens, A549, 72 h; outline: as §1
[6] = tested on: MCF7; test: Antiproliferative activity against MCF7 cells after 72 hrs by MTT assay; type: functional, cell-based, Homo sapiens; details: Homo sapiens, MCF7, 72 h; outline: as §1
[7] = tested on: L1210; test: Antitumor activity in L1210 cells xenografted B6D2F1 mouse at 40 mg/kg, ip relative to control; type: functional; details: route intraperitoneal
Outline: (§2)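 Mice grafted with L1210 leukaemia cells on day 0, then dosed i.p. four times weekly on days 1-4 and 8-11. Five mice per group. Outcome is %T/C, the median survival of treated over control. Kruskal-Wallis test followed by Dunn comparisons against control.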

[8] = tested on: L1210; test: Antitumor activity in L1210 cells xenografted B6D2F1 mouse at 120 mg/kg, ip relative to control; type: functional; details: route intraperitoneal; outline: as §2
[9] = tested on: Mus musculus; test: Hematotoxicity in B6D2F1 mouse assessed as platelet count at 20 mg/kg, iv; type: organism-based; parameters: dose 20 mg/kg, route intravenous; details: in vivo
[10] = tested on: Mus musculus; test: Hematotoxicity in B6D2F1 mouse assessed as WBC count at 40 mg/kg, iv; type: organism-based; parameters: dose 40 mg/kg, route intravenous; details: in vivo
[11] = tested on: Mus musculus; test: Hematotoxicity in B6D2F1 mouse assessed as RBC count at 80 mg/kg, po; type: organism-based; parameters: dose 80 mg/kg, route oral; details: in vivo
[12] = tested on: Mus musculus; test: Hematotoxicity in B6D2F1 mouse assessed as WBC count at 80 mg/kg, po; type: organism-based; parameters: dose 80 mg/kg, route oral; details: in vivo
[13] = tested on: Mus musculus; test: Hematotoxicity in B6D2F1 mouse assessed as WBC count at 120 mg/kg, po; type: organism-based; parameters: dose 120 mg/kg, route oral; details: in vivo
[14] = tested on: A549; test: Antitumor activity against human A549 cells xenografted in mouse at 10 mg/kg, iv; type: functional, organism-based; parameters: dose 10 mg/kg
Outline: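 Human A549 NSCLC cells grafted orthotopically into the lungs of immunocompromised mice. Compound given i.v. at 10 mg/kg. Survival gain assessed by survival curve analysis.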

[15] = target: T1, DNA topoisomerase 1 (Homo sapiens) (UniProt P11387); test: Inhibition of human topoisomerase 1 by DNA unwinding test
T1 sequence (whole entry): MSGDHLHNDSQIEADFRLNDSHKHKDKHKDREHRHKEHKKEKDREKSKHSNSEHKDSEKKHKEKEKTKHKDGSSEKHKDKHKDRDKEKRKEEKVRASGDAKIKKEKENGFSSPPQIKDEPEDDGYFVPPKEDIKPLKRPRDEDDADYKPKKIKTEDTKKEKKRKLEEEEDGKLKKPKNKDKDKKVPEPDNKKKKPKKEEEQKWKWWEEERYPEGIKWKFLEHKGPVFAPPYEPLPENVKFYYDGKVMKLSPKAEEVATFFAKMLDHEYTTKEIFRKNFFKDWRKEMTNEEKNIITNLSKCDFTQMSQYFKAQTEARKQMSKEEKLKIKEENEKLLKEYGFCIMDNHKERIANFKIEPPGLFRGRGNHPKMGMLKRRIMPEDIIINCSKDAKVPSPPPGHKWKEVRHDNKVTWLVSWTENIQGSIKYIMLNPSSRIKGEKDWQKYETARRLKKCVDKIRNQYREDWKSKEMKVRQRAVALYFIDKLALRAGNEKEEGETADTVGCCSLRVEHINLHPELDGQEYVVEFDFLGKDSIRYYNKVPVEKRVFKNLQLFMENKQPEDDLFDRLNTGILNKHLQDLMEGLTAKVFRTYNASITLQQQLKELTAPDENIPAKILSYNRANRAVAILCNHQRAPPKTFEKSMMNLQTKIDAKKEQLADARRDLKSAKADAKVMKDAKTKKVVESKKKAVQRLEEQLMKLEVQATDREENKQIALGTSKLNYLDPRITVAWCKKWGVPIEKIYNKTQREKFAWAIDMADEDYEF
Outline: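 DNA unwinding assay: relaxed pBR322 plasmid converted to supercoiled form in presence of topoisomerase I; compounds at final 4–32 µM (one up to 15–55 µM); ethidium bromide-stained agarose gels; UC50 taken as concentration shifting relaxed band to midpoint between supercoiled and relaxed states.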

[16] = target: DNA topoisomerase 2-alpha (Homo sapiens) (UniProt P11388); test: Inhibition of human topoisomerase 2-mediated kinetoplast DNA […] at 50 uM
Sequence of DNA topoisomerase 2-alpha (Homo sapiens) (P11388 whole entry): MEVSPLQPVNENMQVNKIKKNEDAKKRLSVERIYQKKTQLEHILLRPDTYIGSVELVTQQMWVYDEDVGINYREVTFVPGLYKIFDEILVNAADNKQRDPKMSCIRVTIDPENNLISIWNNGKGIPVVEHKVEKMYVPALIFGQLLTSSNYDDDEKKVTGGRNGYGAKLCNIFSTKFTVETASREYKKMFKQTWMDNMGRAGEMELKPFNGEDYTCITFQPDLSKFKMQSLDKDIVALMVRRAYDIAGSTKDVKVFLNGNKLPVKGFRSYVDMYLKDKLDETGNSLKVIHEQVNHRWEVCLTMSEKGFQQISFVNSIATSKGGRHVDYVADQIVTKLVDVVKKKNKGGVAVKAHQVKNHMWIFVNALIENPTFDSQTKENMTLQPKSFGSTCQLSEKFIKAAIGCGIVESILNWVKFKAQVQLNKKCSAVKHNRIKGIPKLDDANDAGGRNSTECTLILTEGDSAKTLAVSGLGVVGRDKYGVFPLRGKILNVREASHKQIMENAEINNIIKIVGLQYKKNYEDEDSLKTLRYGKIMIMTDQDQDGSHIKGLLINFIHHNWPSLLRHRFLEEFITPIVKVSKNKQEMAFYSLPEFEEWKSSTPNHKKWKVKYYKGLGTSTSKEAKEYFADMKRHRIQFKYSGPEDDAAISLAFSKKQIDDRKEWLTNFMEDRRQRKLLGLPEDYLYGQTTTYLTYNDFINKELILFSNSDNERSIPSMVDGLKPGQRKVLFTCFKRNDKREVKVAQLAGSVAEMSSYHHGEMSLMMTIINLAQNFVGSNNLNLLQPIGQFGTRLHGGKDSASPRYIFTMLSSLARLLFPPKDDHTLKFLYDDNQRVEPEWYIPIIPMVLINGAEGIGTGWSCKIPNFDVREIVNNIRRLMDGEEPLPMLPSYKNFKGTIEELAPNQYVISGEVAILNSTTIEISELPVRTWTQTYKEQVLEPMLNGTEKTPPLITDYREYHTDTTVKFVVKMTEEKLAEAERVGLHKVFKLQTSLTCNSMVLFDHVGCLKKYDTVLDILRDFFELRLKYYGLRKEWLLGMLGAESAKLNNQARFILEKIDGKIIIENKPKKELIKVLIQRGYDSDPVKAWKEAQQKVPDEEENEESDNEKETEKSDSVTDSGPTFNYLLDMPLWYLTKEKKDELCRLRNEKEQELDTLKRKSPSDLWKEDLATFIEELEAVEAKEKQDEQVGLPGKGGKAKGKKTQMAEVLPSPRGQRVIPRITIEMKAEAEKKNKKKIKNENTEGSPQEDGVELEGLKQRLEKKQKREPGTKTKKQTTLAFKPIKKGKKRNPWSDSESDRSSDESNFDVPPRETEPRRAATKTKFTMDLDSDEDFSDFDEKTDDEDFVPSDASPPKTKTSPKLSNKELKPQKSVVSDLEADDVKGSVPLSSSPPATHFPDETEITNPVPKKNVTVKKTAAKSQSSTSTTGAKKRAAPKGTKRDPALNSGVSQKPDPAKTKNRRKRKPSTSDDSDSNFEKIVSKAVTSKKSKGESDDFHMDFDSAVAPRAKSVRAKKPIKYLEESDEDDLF
Outline: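 Topoisomerase II strand-passage activity by kDNA decatenation; compounds at 50 µM; catenated networks stay in wells, decatenated kDNA enters ethidium bromide-stained agarose gel; no-enzyme and no-drug reactions as controls.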

[17] = tested on: PC-3; test: Induction of apoptosis in human PC3 cells at 10 uM after 72 hrs; type: functional
Outline: (§3)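 Prostate cancer cells exposed for 72 h to 0, 1 or 10 µM. Apoptosis quantified by flow cytometry after Annexin V-FITC staining.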

[18] = tested on: DU-145; test: Induction of apoptosis in human DU145 cells at 10 uM after 72 hrs; type: functional; outline: as §3
[19] = tested on: PC-3; test: Induction of apoptosis in human PC3 cells assessed as p53 activation; type: functional, cell-based
Outline: (§4)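 PC-3 and DU-145 cells treated over 72 h at 1 and 10 µM, compared with untreated cells. p53, PARP cleavage and procaspase-3/-9 activation assessed by immunoblotting.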

[20] = tested on: PC-3; test: Induction of apoptosis in human PC3 cells assessed as procaspase-9 activation; type: functional, cell-based; outline: as §4
[21] = tested on: DU-145; test: Induction of apoptosis in human DU145 cells assessed as procaspase-8 activation; type: functional, cell-based
[22] = tested on: DU-145; test: Induction of apoptosis in human DU145 cells assessed as PARP cleavage activation; type: functional, cell-based; outline: as §4
[23] = tested on: PC-3; test: Induction of autophagy in human PC3 cells by acridine orange staining at 10 uM after 72 hrs; type: functional
[24] = tested on: DU-145; test: Induction of autophagy in human DU145 cells by acridine orange staining at 10 uM after 72 hrs; type: functional
[25] = tested on: PC-3; test: Induction of senescence in human PC3 cells; type: functional, cell-based
Outline: (§5)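 SA-β-galactosidase staining of PC-3 and DU-145 prostate cancer cells after 72 h at 10 µM; adriamycin 20 nM as positive control; expressed as percentage of positively stained cells.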

[26] = tested on: DU-145; test: Induction of senescence in human DU145 cells; type: functional, cell-based; outline: as §5
[27] = tested on: Mus musculus; test: Hematotoxicity in ip dosed B6D2F1 mouse assessed as decrease in WBC count; type: organism-based; details: in vivo
Outline: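 Healthy female B6D2F1 mice, 10 per group, were dosed i.p. three times a week for five consecutive weeks (15 doses). Each compound was given at two dose levels chosen relative to its MTD, in DMSO/saline 5:95 v/v. Mice were sacrificed 3 days after the last dose, and platelet, RBC and WBC counts were taken by Coulter counter. Data are mean ± SEM.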

[28] = species on record: Homo sapiens; test: Inhibition of human topoisomerase 2 at 50 uM by plasmid linearization assay
[29] = tested on: MDA-MB-231; test: Antitumor activity against human MDA-MB-231 cells xenografted in immunocompromised mouse at 10 mg/kg, iv

CN(C)CCN1C(=O)c2cccc3cc(NC(=O)NC(=O)C(Cl)(Cl)Cl)cc(c23)C1=O was tested, and the Activity [1] was 872 10^3 /uL, the Activity [2] was 1005 10^3 /uL and the IC50 [3] was 900 nM. For the same molecule, the IC50 [4] was 900 nM, the IC50 [5] was 900 nM and the IC50 [6] was 1800 nM. The Activity [7] was 272%, the Activity [8] was 281% and the Activity [9] was 397 10^3 /uL. For the same molecule, the Activity [10] was 2.97 10^3 /uL, the Activity [11] was 9.95 10^6 /uL and the Activity [12] was 3.21 10^3 /uL. For the same molecule, the Activity [13] was 2.85 10^3 /uL, the Activity [14] was “Active” and the UC50 [15] was 40 µM. The Activity [16] was “Active”, the Activity [17] was 10% and the Activity [18] was 15%. For the same molecule, the Activity [19] was “inactive”, the Activity [20] was “inactive” and the Activity [21] was “inactive”. The Activity [22] was “inactive”, the Activity [23] was 35% and the Activity [24] was 10%. The Activity [25] was “inactive”, the Activity [26] was “Active” and the Activity [27] was “Non-toxic”. For the same molecule, the Activity [28] was “inactive” and the Activity [29] was “Active”.
